These results are taken from ChEMBL document CHEMBL4732078 (Eur J Med Chem, 2021).

The source made the active and inactive calls. The calls are words filed in the database; no cut-off is given here.

One assay concerns SJRH30. The experiment in a line: Antiproliferative activity against human Rh30 cells assessed as reduction in cell viability after 72 hrs by sulforhodamine B assay. The following applies: SJRH30, 72 h. Type of assay: functional, cell-based. The method, boiled down:
(§1)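 SRB assay. Exponentially growing cells seeded at 3000–5000/well, compounds added serially diluted after 24 h, cultured 72 h. Cells fixed with 10% TCA, stained with SRB, dye dissolved in 10 mM Tris-HCl, absorbance read at 560 nm. Inhibition = (ODcontrol − ODtreated)/ODcontrol × 100%. IC50 is the mean of at least three independent tests.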
For orientation: In SRB staining, fixed cells bind dye roughly in proportion to their protein.

Assay [1] addresses Phosphatidylinositol 4,5-bisphosphate 3-kinase catalytic subunit alpha isoform (Homo sapiens, UniProt P42336). Description: Inhibition of human PI3Kalpha using PIP2 as substrate in presence of ATP measured after 30 mins by HTRF assay. The essentials: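 HTRF kit assay. Enzyme incubated with 10 μM PIP2; reaction started by adding ATP and run 30 min at room temperature, then stop solution and detection mix added and luminescence read. Compounds kept as 10 mM DMSO stocks.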
On the technique in general: TR-FRET usually uses a lanthanide donor and a delayed reading to cut background.

The subject of another assay is NCI-H23. The experiment in a line: Antiproliferative activity against human NCI-H23 cells assessed as reduction in cell viability after 72 hrs by sulforhodamine B assay. Type of assay: functional, cell-based. The settings on record: NCI-H23, 72 h. The essentials:
as §1

Another assay concerns NCI-H522. The experiment in a line: Antiproliferative activity against human NCI-H522 cells assessed as reduction in cell viability after 72 hrs by sulforhodamine B assay. Format: functional, cell-based. The settings on record: NCI-H522, 72 h. The essentials: as §1
The test system of another assay is NCI-H1650. The experiment in a line: Antiproliferative activity against human NCI-H1650 cells assessed as reduction in cell viability after 72 hrs by sulforhodamine B assay. Format: functional, cell-based. The settings on record: NCI-H1650, 72 h. The method, boiled down:
as §1

For another assay, the system named is NCI-H1975. Description: Antiproliferative activity against human NCI-H1975 cells assessed as reduction in cell viability after 72 hrs by sulforhodamine B assay. Format: functional, cell-based. The following applies: NCI-H1975, 72 h. The method, boiled down: as §1
The next assay concerns A549. The experiment in a line: Antiproliferative activity against human A549 cells assessed as reduction in cell viability after 72 hrs by sulforhodamine B assay. Type of assay: functional, cell-based. The following applies: A549, 72 h. The essentials: as §1
In the next assay the test system is Calu-3. The experiment in a line: Antiproliferative activity against human Calu3 cells assessed as reduction in cell viability after 72 hrs by sulforhodamine B assay. Format: functional, cell-based. The settings on record: Calu-3, 72 h. The method, boiled down:
as §1

The next assay deals with NCI-H226. The experiment in a line: Antiproliferative activity against human H226 cells assessed as reduction in cell viability after 72 hrs by sulforhodamine B assay. Format: functional, cell-based. The following applies: NCI-H226, 72 h. The method, boiled down: as §1
The subject of the next assay is NCI-H358. The experiment in a line: Antiproliferative activity against human NCI-H358 cells assessed as reduction in cell viability after 72 hrs by sulforhodamine B assay. Format: functional, cell-based. The following applies: NCI-H358, 72 h. The essentials: as §1
The test system of another assay is NCI-H460. Description: Antiproliferative activity against human NCI-H460 cells assessed as reduction in cell viability after 72 hrs by sulforhodamine B assay. Type of assay: functional, cell-based. The settings on record: NCI-H460, 72 h. The method, boiled down:
as §1

A short description of assay [2]: Inhibition of human PI3Kgamma R459Q mutant using PIP2 as substrate in presence of ATP measured after 30 mins by HTRF assay.
A short description of assay [3]: Inhibition of human PI3K p110alpha H1047R mutant/p85alpha using PIP2 as substrate incubated for 30 mins in presence of ATP by HTRF assay.
The subject of another assay is MCF7. The experiment in a line: Antiproliferative activity against human MCF7 cells assessed as reduction in cell viability after 72 hrs by sulforhodamine B assay. Format: functional, cell-based. The essentials: as §1
Another assay has as its system LoVo. The experiment in a line: Antiproliferative activity against human LoVo cells assessed as reduction in cell viability after 72 hrs by sulforhodamine B assay. Type of assay: functional, cell-based. The essentials:
as §1

The next assay concerns ZR-75-1. The experiment in a line: Antiproliferative activity against human ZR-75-1 cells assessed as reduction in cell viability after 72 hrs by sulforhodamine B assay. Type of assay: functional, cell-based. The method, boiled down: as §1
The subject of the next assay is T47D. The experiment in a line: Antiproliferative activity against human T47D cells assessed as reduction in cell viability after 72 hrs by sulforhodamine B assay. Type of assay: functional, cell-based. The method, boiled down: as §1
The subject of a further assay is BT-474. Description: Antiproliferative activity against human BT-474 cells assessed as reduction in cell viability after 72 hrs by sulforhodamine B assay. Format: functional, cell-based. The essentials:
as §1

The subject of the next assay is HCC1954. Description: Antiproliferative activity against human HCC1954 cells assessed as reduction in cell viability after 72 hrs by sulforhodamine B assay. Format: functional, cell-based. The essentials:
as §1

Another assay concerns SK-OV-3. Description: Antiproliferative activity against human SK-OV-3 cells assessed as reduction in cell viability after 72 hrs by sulforhodamine B assay. Type of assay: functional, cell-based. The method, boiled down: as §1
In the next assay the test system is PC-3. Description: Antiproliferative activity against human PC-3 cells assessed as reduction in cell viability after 72 hrs by sulforhodamine B assay. Format: functional, cell-based. The essentials:
as §1

The test system of the next assay is SK-BR-3. The experiment in a line: Antiproliferative activity against human SK-BR-3 cells assessed as reduction in cell viability after 72 hrs by sulforhodamine B assay. Format: functional, cell-based. The method, boiled down:
as §1

The test system of a further assay is MDA-MB-231. Description: Antiproliferative activity against human MDA-MB-231 cells assessed as reduction in cell viability after 72 hrs by sulforhodamine B assay. Format: functional, cell-based. The method, boiled down: as §1

Chain of Phosphatidylinositol 4,5-bisphosphate 3-kinase catalytic subunit alpha isoform (P42336 whole entry, canonical isoform): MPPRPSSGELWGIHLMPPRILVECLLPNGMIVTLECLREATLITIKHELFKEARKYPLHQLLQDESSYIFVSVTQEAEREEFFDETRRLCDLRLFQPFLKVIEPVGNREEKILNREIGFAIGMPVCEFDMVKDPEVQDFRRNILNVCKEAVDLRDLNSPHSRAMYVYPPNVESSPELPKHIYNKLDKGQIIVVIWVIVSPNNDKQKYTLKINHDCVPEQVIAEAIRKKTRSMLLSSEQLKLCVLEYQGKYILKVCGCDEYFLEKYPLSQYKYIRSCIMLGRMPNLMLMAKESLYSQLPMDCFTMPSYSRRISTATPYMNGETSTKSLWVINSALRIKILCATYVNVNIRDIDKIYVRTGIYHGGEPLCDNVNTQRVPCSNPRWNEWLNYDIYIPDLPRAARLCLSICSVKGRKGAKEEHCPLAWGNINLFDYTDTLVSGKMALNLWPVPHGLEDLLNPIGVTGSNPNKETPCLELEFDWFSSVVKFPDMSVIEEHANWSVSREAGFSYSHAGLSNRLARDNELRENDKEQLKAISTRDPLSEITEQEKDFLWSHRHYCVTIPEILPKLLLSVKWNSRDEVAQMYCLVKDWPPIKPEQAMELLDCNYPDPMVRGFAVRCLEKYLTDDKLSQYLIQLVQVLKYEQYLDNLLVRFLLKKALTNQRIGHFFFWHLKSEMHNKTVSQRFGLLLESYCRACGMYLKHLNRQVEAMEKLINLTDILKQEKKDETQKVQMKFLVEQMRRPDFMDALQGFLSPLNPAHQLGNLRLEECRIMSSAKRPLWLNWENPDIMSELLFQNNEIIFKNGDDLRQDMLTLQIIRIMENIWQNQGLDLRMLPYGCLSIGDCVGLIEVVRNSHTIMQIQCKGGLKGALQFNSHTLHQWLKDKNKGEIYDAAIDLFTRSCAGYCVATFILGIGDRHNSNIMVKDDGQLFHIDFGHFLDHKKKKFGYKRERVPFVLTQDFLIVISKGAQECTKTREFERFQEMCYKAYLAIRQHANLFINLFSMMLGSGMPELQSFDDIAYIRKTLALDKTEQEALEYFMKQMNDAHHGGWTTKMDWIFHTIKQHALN

By IC50 is commonly meant the concentration needed to halve the response being measured. As for `C=CC(=O)Nc1cc(C(F)(F)F)c(-c2nc(N3CCOCC3)c3cc(CN4CCN(S(C)(=O)=O)CC4)cn3n2)cn1`, the IC50 with SJRH30 stood at 710 nM; in assay [1] it was 19.9 nM.

For `CN(C)C1CCN(C(=O)c2ccc(NC(=O)Nc3ccc(-c4nc(N5CCOCC5)c5cc(CN6CCN(S(C)(=O)=O)CC6)cn5n4)cc3)cc2)CC1`, the 50% inhibitory concentration (IC50) in the assay with SJRH30 was determined as 80 nM; in assay [1], 39.6 nM.

For the compound `CS(=O)(=O)N1CCN(Cc2cc3c(N4CCOCC4)nc(-c4ccc(NC(=O)Nc5ccc(F)cc5)cc4)nn3c2)CC1`, the IC50 in the assay on NCI-H23 is 695 nM; with NCI-H522, 1020 nM; in the assay with SJRH30, 230 nM; in the assay on NCI-H1650, 2300 nM; with NCI-H1975, 460 nM; with A549, 1640 nM. The IC50 in the assay on Calu-3 worked out at 2360 nM; in the assay on NCI-H226, 1080 nM; in the assay with NCI-H358, 1290 nM; with NCI-H460, 897 nM; in assay [1] it was 105 nM.

On to `CN1CCN(C(=O)c2ccc(NC(=O)Nc3ccc(-c4nc(N5CCOCC5)c5cc(CN6CCN(S(C)(=O)=O)CC6)cn5n4)cc3)cc2)CC1`, for which the IC50 in the assay on NCI-H23 was 52 nM; in the assay with NCI-H522 it was 751 nM; with SJRH30, 70 nM; in the assay on NCI-H1650, 344 nM; with NCI-H1975, 25 nM; in the assay on A549, 144 nM. Further, the IC50 is 790 nM in the assay on Calu-3; 106 nM with NCI-H226; 187 nM with NCI-H358; 293 nM with NCI-H460; 41.1 nM in assay [1].

As for `CS(=O)(=O)N1CCN(Cc2cc3c(N4CCOCC4)nc(-c4cnc(NC(=O)Oc5ccccc5)cc4C(F)(F)F)nn3c2)CC1`, the IC50 in the assay with SJRH30 was 5070 nM; in assay [1], 44.4 nM.

In the case of `CS(=O)(=O)N1CCN(Cc2cc3c(N4CCOCC4)nc(-c4cnc(N)cc4C(F)(F)F)nn3c2)CC1`, the IC50 amounted to 880 nM in the assay with SJRH30 and 55.4 nM in [1].

With `CCOC(=O)Nc1cc(C(F)(F)F)c(-c2nc(N3CCOCC3)c3cc(CN4CCN(S(C)(=O)=O)CC4)cn3n2)cn1`, the IC50 in the assay on SJRH30 was 3270 nM; in [1], 21 nM.

As for `CCNC(=O)Nc1cc(C(F)(F)F)c(-c2nc(N3CCOCC3)c3cc(CN4CCN(S(C)(=O)=O)CC4)cn3n2)cn1`, the values for the IC50 (in the assay on SJRH30; in assay [1]) were 390 nM and 41.7 nM, respectively.

For `CS(=O)(=O)N1CCN(Cc2cc3c(N4CCOCC4)nc(-c4cnc(NC(=O)Nc5ccc(F)cc5)cc4C(F)(F)F)nn3c2)CC1`, the IC50 in the assay with SJRH30 is 180 nM; in [1] it was 17.7 nM.

With `CNC(=O)Nc1cc(C(F)(F)F)c(-c2nc(N3CCOCC3)c3cc(CN4CCN(S(C)(=O)=O)CC4)cn3n2)cn1`, the IC50 with SJRH30 amounted to 150 nM; in [1], 23.6 nM.

`C[C@H]1COCCN1c1nc(-c2cnc(N)cc2C(F)(F)F)nn2cc(CN3CCN(S(C)(=O)=O)CC3)cc12`: the IC50 came out at 970 nM with SJRH30 and 50.5 nM in assay [1].

Turning to `CS(=O)(=O)N1CCN(Cc2cc3c(N4CC5CCC(C4)O5)nc(-c4cnc(N)cc4C(F)(F)F)nn3c2)CC1`, the IC50 in the assay on SJRH30 stood at 1780 nM; in assay [1], 244 nM.

As to `CN(C)C(=O)c1ccc(NC(=O)Nc2ccc(-c3nc(N4CCOCC4)c4cc(CN5CCN(S(C)(=O)=O)CC5)cn4n3)cc2)cc1`, the IC50 is 90 nM with SJRH30 and 67.5 nM in [1].

`Cc1nc(NC(=O)N2CCC[C@H]2C(N)=O)sc1-c1ccnc(C(C)(C)C(F)(F)F)c1` [ALPELISIB]: the concentration for half-maximal inhibition (IC50) in [2] was determined as 1670 nM; in the assay on SJRH30 it was 7600 nM; in assay [3] it was 10.9 nM.

With `CS(=O)(=O)N1CCN(Cc2cc3nc(-c4cccc5[nH]ncc45)nc(N4CCOCC4)c3s2)CC1` [PICTILISIB], the IC50 in the assay on NCI-H23 stood at 936 nM; with NCI-H522, 2140 nM; in the assay on SJRH30 it was 478 nM; in the assay with NCI-H1650, 4730 nM; in the assay with NCI-H1975, 703 nM; with A549, 2480 nM. For the same compound, the IC50 in the assay with Calu-3 stood at 2870 nM; in the assay on NCI-H226, 5910 nM; in the assay with NCI-H358, 1330 nM; in the assay with NCI-H460 it was 1260 nM. Besides, the result in the assay on MCF7, with LoVo, in the assay on ZR-75-1, in the assay with T47D, in the assay with BT-474 and in the assay with HCC1954 was Active. The result in the assay on SK-OV-3, in the assay on PC-3, in the assay with SK-BR-3 and in the assay with MDA-MB-231 was Active.
